Results from ChEMBL document CHEMBL1136179, “Prolylisoxazoles: potent inhibitors of prolyloligopeptidase with antitrypanosomal activity” (Bioorg Med Chem Lett, 2003).
Converted amounts (≈) assume the structure as drawn.

Columns and labels:
[1] = system: Leishmania donovani; assay: Antiprotozoal activity against Leishmania donovani L82 was determined; assay type: functional; details: read-out: ED50 (the source's name)
How it was run: (§1)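 Leishmania donovani strain L82 was tested against test compounds, with pentostam as the reference drug.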

[2] = system: KB; assay: Toxicity in T. b. rhodesiense STIB900 infected KB cells; assay type: functional; details: Homo sapiens, read-out: ED50 (the source's name)
How it was run: (§2)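 Cytotoxicity was measured on KB cells, with podophyllotoxin as the reference drug.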

[3] = system: KB; assay: Toxicity in Trypanosoma cruzi Lac Z infected KB cells; assay type: functional; details: Homo sapiens, read-out: ED50 (the source's name); how it was run: as §2
[4] = system: KB; assay: Toxicity in Leishmania donovani L82 infected KB cells; assay type: functional; details: Homo sapiens, read-out: ED50 (the source's name); how it was run: as §2
[5] = system: Leishmania donovani; assay: Antiprotozoal activity against Leishmania donovani L82 at a dose of 30 ug/mL. Compound was toxic to host macrophages; assay type: functional; how it was run: as §1
[6] = system: Leishmania donovani; assay: Antiprotozoal activity against Leishmania donovani L82 at a dose of 3 ug/mL.; assay type: functional; how it was run: as §1
[7] = system: Leishmania donovani; assay: Antiprotozoal activity against Leishmania donovani L82 at a dose of 10 ug/mL.; assay type: functional; how it was run: as §1
[8] = system: Trypanosoma cruzi; assay: Antiprotozoal activity against Trypanosoma cruzi Lac Z was determined; assay type: functional; details: read-out: ED50 (the source's name)
How it was run: (§3)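 Trypanosoma cruzi of the Lac Z strain was tested, with benznidazol as the reference drug.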

[9] = system: Trypanosoma brucei rhodesiense; assay: Antiprotozoal activity against T. b. rhodesiense STIB900 at a dose of 10 ug/mL.; assay type: functional
How it was run: (§4)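 Trypanosoma brucei rhodesiense strain STIB900 was tested, with pentamidine as the reference drug.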

[10] = system: Trypanosoma brucei rhodesiense; assay: Antiprotozoal activity against T. b. rhodesiense STIB900 at a dose of 1 ug/mL.; assay type: functional; how it was run: as §4
[11] = system: Trypanosoma brucei rhodesiense; assay: Antiprotozoal activity against T. b. rhodesiense STIB900 at a dose of 3 ug/mL.; assay type: functional; how it was run: as §4
[12] = system: Trypanosoma brucei rhodesiense; assay: Antiprotozoal activity against T. b. rhodesiense STIB900 was determined; assay type: functional; details: read-out: ED50 (the source's name); how it was run: as §4
[13] = system: Trypanosoma cruzi; assay: Antiprotozoal activity against Trypanosoma cruzi Lac Z at a dose of 1 ug/mL.; assay type: functional; how it was run: as §3
[14] = system: Trypanosoma cruzi; assay: Antiprotozoal activity against Trypanosoma cruzi Lac Z at a dose of 30 ug/mL. Compound was toxic to host macrophages; assay type: functional; how it was run: as §3
[15] = system: Trypanosoma cruzi; assay: Antiprotozoal activity against Trypanosoma cruzi Lac Z at a dose of 3 ug/mL.; assay type: functional; how it was run: as §3
[16] = system: Trypanosoma cruzi; assay: Antiprotozoal activity against Trypanosoma cruzi Lac Z at a dose of 10 ug/mL.; assay type: functional; how it was run: as §3
[17] = system: Trypanosoma brucei rhodesiense; assay: Antiprotozoal activity against T. b. rhodesiense STIB900 at a dose of 30 ug/mL
[18] = molecular target: T1, Prolyl endopeptidase (Homo sapiens, UniProt P48147); assay: In vitro inhibitory activity determined against prolyl oligopeptidase (PO) in human; Moderately active
T1 sequence (P48147 whole entry): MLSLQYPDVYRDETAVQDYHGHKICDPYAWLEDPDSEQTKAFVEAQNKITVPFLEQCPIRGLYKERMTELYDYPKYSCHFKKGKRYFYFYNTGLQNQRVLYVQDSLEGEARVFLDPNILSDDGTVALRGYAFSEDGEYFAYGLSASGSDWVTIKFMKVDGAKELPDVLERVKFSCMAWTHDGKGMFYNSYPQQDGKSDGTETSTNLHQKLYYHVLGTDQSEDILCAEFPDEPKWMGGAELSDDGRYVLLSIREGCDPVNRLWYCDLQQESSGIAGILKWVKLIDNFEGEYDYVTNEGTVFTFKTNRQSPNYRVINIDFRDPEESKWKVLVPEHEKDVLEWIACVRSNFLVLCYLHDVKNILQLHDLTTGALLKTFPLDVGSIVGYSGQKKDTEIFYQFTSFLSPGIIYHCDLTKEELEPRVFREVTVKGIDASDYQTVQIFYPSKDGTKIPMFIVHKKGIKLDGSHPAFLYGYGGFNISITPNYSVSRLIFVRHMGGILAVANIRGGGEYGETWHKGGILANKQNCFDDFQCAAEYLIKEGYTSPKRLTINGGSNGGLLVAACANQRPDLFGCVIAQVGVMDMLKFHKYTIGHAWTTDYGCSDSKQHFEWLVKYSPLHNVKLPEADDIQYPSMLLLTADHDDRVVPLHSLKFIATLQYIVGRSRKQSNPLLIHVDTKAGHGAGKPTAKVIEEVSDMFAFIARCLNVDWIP

[19] = system: Leishmania donovani; assay: Antiprotozoal activity against Leishmania donovani was determined; details: read-out: ED50
[20] = system: KB; assay: Toxicity in Leishmania donovani infected KB cells; assay type: functional; details: Homo sapiens, read-out: ED50 (the source's name); how it was run: as §2
[21] = system: KB; assay: Toxicity in Trypanosoma cruzi infected KB cells; assay type: functional; details: Homo sapiens, read-out: ED50 (the source's name); how it was run: as §2
[22] = system: Leishmania donovani; assay: Antiprotozoal activity against Leishmania donovani at a dose of 10 ug/mL.; assay type: functional; how it was run: as §1
[23] = system: Leishmania donovani; assay: Antiprotozoal activity against Leishmania donovani at a dose of 30 ug/mL. Compound was toxic to host macrophages; assay type: functional; how it was run: as §1
[24] = system: Leishmania donovani; assay: Antiprotozoal activity against Leishmania donovani at a dose of 3 ug/mL.; assay type: functional; how it was run: as §1
[25] = system: Trypanosoma cruzi; assay: Antiprotozoal activity against Trypanosoma cruzi was determined; assay type: functional; details: read-out: ED50 (the source's name); how it was run: as §3
[26] = system: Trypanosoma brucei rhodesiense; assay: Antiprotozoal activity against T. b. rhodesiense at a dose of 10 ug/mL.; assay type: functional; how it was run: as §4
[27] = system: Trypanosoma brucei rhodesiense; assay: Antiprotozoal activity against T. b. rhodesiense at a dose of 1 ug/mL.; assay type: functional; how it was run: as §4
[28] = system: Trypanosoma brucei rhodesiense; assay: Antiprotozoal activity against T. b. rhodesiense at a dose of 3 ug/mL.; assay type: functional; how it was run: as §4
[29] = system: Trypanosoma brucei rhodesiense; assay: Antiprotozoal activity against T. b. rhodesiense was determined; assay type: functional; details: read-out: ED50 (the source's name); how it was run: as §4
[30] = system: Trypanosoma cruzi; assay: Antiprotozoal activity against Trypanosoma cruzi at a dose of 10 ug/mL.; assay type: functional; how it was run: as §3
[31] = system: Trypanosoma cruzi; assay: Antiprotozoal activity against Trypanosoma cruzi at a dose of 1 ug/mL.; assay type: functional; how it was run: as §3
[32] = system: Trypanosoma cruzi; assay: Antiprotozoal activity against Trypanosoma cruzi at a dose of 30 ug/mL. Compound was toxic to host macrophages; assay type: functional; how it was run: as §3
[33] = system: Trypanosoma cruzi; assay: Antiprotozoal activity against Trypanosoma cruzi at a dose of 3 ug/mL.; assay type: functional; how it was run: as §3
[34] = system: KB; assay: Toxicity in T. b. rhodesiense infected KB cells; assay type: functional; details: Homo sapiens, read-out: ED50 (the source's name); how it was run: as §2
[35] = system: Trypanosoma brucei rhodesiense; assay: Antiprotozoal activity against T. b. rhodesiense at a dose of 30 ug/mL

`O=C(c1cc(COCc2ccccc2)on1)[C@@H]1CCCN1C(=O)[C@@H]1CCCN1C(=O)CCCc1ccccc1` was tested, and the EC50 [1] was 13.1 µg/mL (≈ 24.7 µM), the EC50 [2] was > 300 µg/mL and the EC50 [3] was > 300 µg/mL. For the same molecule, the EC50 [4] was > 300 µg/mL, the inhibition at 30 µg/mL [5] was 100% and the inhibition at 3 µg/mL [6] was 0%. The inhibition at 10 µg/mL [7] was 6.9%, the EC50 [8] was 4.7 µg/mL (≈ 8.87 µM) and the inhibition at 10 µg/mL [9] was 95.5%. It also gave an inhibition at 1 µg/mL [10] of 0.9%, an inhibition at 3 µg/mL [11] of 6.9% and an EC50 [12] of 5.5 µg/mL (≈ 10.4 µM). For the same molecule, the inhibition at 1 µg/mL [13] was 16%, the inhibition at 30 µg/mL [14] was 86.7% and the inhibition at 3 µg/mL [15] was 42.6%. It also gave an inhibition at 10 µg/mL [16] of 69.4% and an inhibition at 30 µg/mL [17] of 99.9%.
In the case of `COC(=O)c1onc(C(=O)[C@@H]2CCCN2C(=O)[C@@H]2CCCN2C(=O)OCc2ccccc2)c1C(=O)OC`, the IC50 [18] is reported as > 1000 nM.
In the case of `O=C(c1cc(-c2ccccc2)on1)[C@@H]1CCCN1C(=O)[C@@H]1CCCN1C(=O)OCc1ccccc1`, the EC50 [19] is reported as 13.5 µg/mL (≈ 28.5 µM), the EC50 [20] is reported as 23 µg/mL (≈ 48.6 µM) and the EC50 [21] is reported as 23 µg/mL (≈ 48.6 µM). It also gave an inhibition at 10 µg/mL [22] of 1.8%, an inhibition at 30 µg/mL [23] of 100% and an inhibition at 3 µg/mL [24] of 0%. For the same molecule, the EC50 [25] was 6.7 µg/mL (≈ 14.1 µM), the inhibition at 10 µg/mL [26] was 99.8% and the inhibition at 1 µg/mL [27] was 7.7%. For the same molecule, the inhibition at 3 µg/mL [28] was 83.4%, the EC50 [29] was 2.2 µg/mL (≈ 4.65 µM) and the inhibition at 10 µg/mL [30] was 59.9%. The inhibition at 1 µg/mL [31] was 10.8%, the inhibition at 30 µg/mL [32] was 86.7% and the inhibition at 3 µg/mL [33] was 29%. The EC50 [34] was 23 µg/mL (≈ 48.6 µM) and the inhibition at 30 µg/mL [35] was 99.9%.
